Publication PMC8486219 (Cancer Science, 2021)

Assays:
[1] = Preliminary pharmacokinetics after i.v. bolus; type: in vivo, mouse; conditions: CD-1 mice, single i.v. bolus TH1902 50 mg/kg
[2] = tested on: MDA‐MB‐231 xenograft; assay: MDA-MB-231 xenograft, intravenous treatment; type: in vivo, mouse
[3] = tested on: MDA‐MB‐231 cells; assay: Real-time cell migration assay; type: cell-based, human; conditions: 2 h pretreatment, 1 µM TH1902 or 2 µM docetaxel, monitored 12 h
Method in brief: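 MDA-MB-231 cells were transfected 24 h with scrambled or SORT1 siRNA, then pretreated 2 h with or without compound. Cells (25 000/well) were seeded serum-free into xCELLigence CIM plates (8 µm pores, underside gelatin-coated 0.15%, 1 h, 37°C), with serum-free medium below. After 30 min adhesion, impedance (Cell Index) was read hourly for 12 h. Duplicate wells, two experiments; one-way ANOVA with Dunnett at 10 h.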

[4] = tested on: MDA‐MB‐231‐Luc xenograft; assay: MDA-MB-231-Luc xenograft, intraperitoneal treatment; type: in vivo, mouse; conditions: i.p. docetaxel 15 mg/kg/wk (MTD), five cycles, CD-1 nude mice, bioluminescence
Method in brief: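 MDA-MB-231-Luc cells (5 × 10^6 in HBSS) were injected s.c. into the right flank of female CD-1 nude mice under isoflurane. At ~100 mm3, mice received weekly i.p. vehicle, docetaxel 15 mg/kg, or test compound 50 mg/kg for five cycles. Tumor bioluminescence was monitored and expressed relative to each mouse's day-0 post-treatment value, as mean ± SEM (six mice/group).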

[5] = tested on: PD‐L1‐positive TNBC; conditions: phase 1b trial of 32 patients with PD-L1-positive TNBC; cited from earlier work

Compound	free docetaxel exposure, fold lower than TH1902-associated docetaxel in plasma [1]	AUC of free (released) docetaxel after TH1902 dosing ([1]; plasma, UPLC/MS) [µmol·h/L]	Cmax of free (released) docetaxel after TH1902 dosing ([1]; plasma, UPLC/MS) [µmol/L]	Tumor growth at a quarter of the MTD (in words) ([2]; i.v. docetaxel 3.75 mg/kg or TH1902 8.75 mg/kg, n = 6 mice/group)	Restart of tumor growth ([2]; i.v. docetaxel 15 mg/kg/wk (MTD), three injections, n = 5 mice/group) [days]	Effect on cell migration (in words) [3]	Start of tumor relapse [4] [days]	response rate [5] [%]
CC(=O)O[C@@]12CO[C@@H]1C[C@H](O)[C@@]1(C)C(=O)[C@H](O)C3=C(C)[C@@H](OC(=O)[C@H](O)[C@@H](NC(=O)OC(C)(C)C)c4ccccc4)C[C@@](O)([C@@H](OC(=O)c4ccccc4)[C@H]21)C3(C)C [docetaxel]	approximately 37 fold	15.5	7	unaffected	50	inhibit cell migration	46	
Pembrolizumab: monoclonal anti‐PD‐1 antibody								18.5
